Experimental data reported in ChEMBL document CHEMBL1147105, “In vitro and in vivo activities of PD 0305970 and PD 0326448, new bacterial gyrase/topoisomerase inhibitors with potent antibacterial activities versus multidrug-resistant gram-positive and fastidious organism groups” (2007).
Converted amounts (≈) assume the structure as drawn.

Assays:
Moraxella catarrhalis [1] = experiment: Antibacterial activity against beta-lactamase negative Moraxella catarrhalis; type: functional
Corynebacterium jeikeium = experiment: Antibacterial activity against Corynebacterium jeikeium; type: functional
Procedure, shortened: (§1)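 Broth microdilution MIC following CLSI guidelines, in cation-adjusted Mueller-Hinton broth containing 3% lysed horse blood, incubated at 35°C. Clinical isolates with identity confirmed. Reported as MIC range, MIC50 and MIC90.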

Staphylococcus warneri = experiment: Antibacterial activity against Staphylococcus warneri; type: functional
Procedure, shortened: (§2)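 Broth microdilution MIC following CLSI guidelines, in cation-adjusted Mueller-Hinton broth, incubated at 35°C. Recent clinical isolates and reference strains, with identity confirmed by automated and standard microbiological methods. Results reported as MIC range, MIC50 and MIC90.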

Streptococcus pneumoniae [2] = experiment: Antibacterial activity against penicillin-susceptible Streptococcus pneumoniae; type: functional
Procedure, shortened: (§3)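 Broth microdilution MIC per CLSI guidelines, incubated at 35°C. Cation-adjusted Mueller-Hinton broth for nonfastidious organisms and staphylococci. Streptococci tested in the same broth with 3% lysed horse blood. Anaerobes tested in supplemented Brucella broth inside an anaerobe chamber (5% CO2, 5% H2, 90% N2), read after 48 h. Strains were mainly recent clinical isolates with confirmed identity.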

Clostridioides difficile = experiment: Antibacterial activity against Clostridium difficile; type: functional
Procedure, shortened: (§4)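 Anaerobic broth microdilution MIC following CLSI guidelines, in supplemented Brucella broth. Run in an anaerobe chamber under 5% CO2, 5% H2 and 90% N2 at 35°C, and read after 48 h. Reported as MIC range, MIC50 and MIC90.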

Morganella morganii = experiment: Antibacterial activity against Morganella morganii; type: functional; procedure, shortened: as §2
Streptococcus viridans = experiment: Antibacterial activity against Streptococcus viridans; type: functional
Procedure, shortened: (§5)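 Broth microdilution MIC following CLSI guidelines, in cation-adjusted Mueller-Hinton broth with 3% lysed horse blood. Plates incubated at 35°C. Clinical isolates and reference strains, with identity confirmed by standard microbiological methods.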

Staphylococcus aureus = experiment: Antibacterial activity against oxacillin and levofloxacin-resistant Staphylococcus aureus; type: functional; procedure, shortened: as §3
Moraxella catarrhalis [3] = experiment: Antibacterial activity against beta-lactamase positive Moraxella catarrhalis; type: functional
Legionella pneumophila = experiment: Antibacterial activity against Legionella pneumophila; type: functional
Procedure, shortened: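 Broth microdilution MIC per CLSI guidelines, run in buffered yeast extract α-ketoglutarate broth at 35°C and read after 48 h.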

[4] = system: Staphylococcus epidermidis; experiment: Antibacterial activity against oxacillin-resistant Staphylococcus epidermidis; type: functional; procedure, shortened: as §3
Neisseria meningitidis = experiment: Antibacterial activity against Neisseria meningitidis; type: functional
Procedure, shortened: (§6)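 MIC by broth microdilution in gonococcal broth, incubated at 35°C in 5% CO2. Reported as MIC range, MIC50 and MIC90.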

Bacteroides fragilis = experiment: Antibacterial activity against Bacteroides fragilis; type: functional; procedure, shortened: as §4
Bacteroides ovatus = experiment: Antibacterial activity against Bacteroides ovatus; type: functional; procedure, shortened: as §4
Escherichia coli = experiment: Antibacterial activity against Escherichia coli; type: functional; procedure, shortened: as §2
Klebsiella pneumoniae = experiment: Antibacterial activity against beta-lactamase positive Klebsiella pneumoniae; type: functional
Procedure, shortened: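 MIC by CLSI broth microdilution for nonfastidious organisms, in cation-adjusted Mueller-Hinton broth incubated at 35°C.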

Hoylesella oralis = experiment: Antibacterial activity against Prevotella oralis; type: functional; procedure, shortened: as §4
Anaerococcus prevotii = experiment: Antibacterial activity against Peptostreptococcus prevotii; type: functional; procedure, shortened: as §4
Corynebacterium sp. = experiment: Antibacterial activity against Corynebacterium sp.; type: functional; procedure, shortened: as §1
Finegoldia magna = experiment: Antibacterial activity against Peptostreptococcus magnus; type: functional; procedure, shortened: as §4
[5] = system: Parabacteroides distasonis; experiment: Antimicrobial activity against Bacteroides distasonis; type: functional
Procedure, shortened: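 Anaerobic broth microdilution MIC following CLSI guidelines, in supplemented Brucella broth. Incubated at 35°C in a chamber under 5% CO2, 5% H2 and 90% N2. Read after 48 h.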

Enterococcus faecium [6] = experiment: Antibacterial activity against VanA-resistant Enterococcus faecium; type: functional; procedure, shortened: as §3
Haemophilus influenzae = experiment: Antibacterial activity against beta-lactamase positive Haemophilus influenzae; type: functional
Procedure, shortened: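 Broth microdilution MIC following CLSI guidelines, in Haemophilus test medium at 35°C.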

Enterococcus faecium [7] = experiment: Antibacterial activity against VanB-resistant Enterococcus faecium; type: functional; procedure, shortened: as §3
Shigella dysenteriae = experiment: Antibacterial activity against Shigella dysenteriae; type: functional
Streptococcus pyogenes = experiment: Antibacterial activity against Streptococcus pyogenes; type: functional; procedure, shortened: as §5
[8] = system: Staphylococcus saprophyticus; experiment: Antibacterial activity against Staphylococcus saprophyticus; type: functional; procedure, shortened: as §2
Acinetobacter sp. = experiment: Antibacterial activity against Acinetobacter sp.; type: functional; procedure, shortened: as §2
Salmonella typhimurium = experiment: Antibacterial activity against Salmonella enterica serovar Typhimurium; type: functional, Salmonella enterica subsp. enterica serovar Typhimurium; procedure, shortened: as §2
Proteus vulgaris = experiment: Antibacterial activity against Proteus vulgaris; type: functional; procedure, shortened: as §2
[9] = system: Peptoniphilus asaccharolyticus; experiment: Antibacterial activity against Peptostreptococcus asaccharolyticus; type: functional; procedure, shortened: as §4
[10] = system: Peptostreptococcus anaerobius; experiment: Antibacterial activity against Peptostreptococcus anaerobius; type: functional; procedure, shortened: as §4
Enterococcus faecalis = experiment: Antibacterial activity against VanA-resistant Enterococcus faecalis; type: functional; procedure, shortened: as §3
Burkholderia cepacia = experiment: Antibacterial activity against Burkholderia cepacia; type: functional; procedure, shortened: as §2
Streptococcus salivarius = experiment: Antibacterial activity against Streptococcus salivarius; type: functional; procedure, shortened: as §5
Shigella sonnei = experiment: Antibacterial activity against Shigella sonnei; type: functional; procedure, shortened: as §2
Fusobacterium nucleatum = experiment: Antibacterial activity against Fusobacterium nucleatum; type: functional; procedure, shortened: as §4
Prevotella sp. = experiment: Antibacterial activity against Prevotella sp.; type: functional; procedure, shortened: as §4
Salmonella enteritidis = experiment: Antibacterial activity against Salmonella enterica serovar Enteritidis; type: functional, Salmonella enterica subsp. enterica serovar Enteritidis; procedure, shortened: as §2
Neisseria gonorrhoeae = experiment: Antibacterial activity against Neisseria gonorrhoeae; type: functional; procedure, shortened: as §6
Streptococcus pneumoniae [11] = experiment: Antibacterial activity against levofloxacin-resistant Streptococcus pneumoniae; type: functional; procedure, shortened: as §3
Cutibacterium acnes = experiment: Antibacterial activity against Propionibacterium acnes; type: functional
Pseudomonas aeruginosa = experiment: Antibacterial activity against Pseudomonas aeruginosa; type: functional; procedure, shortened: as §2
Streptococcus pneumoniae [12] = experiment: Antibacterial activity against penicillin-intermediate resistant Streptococcus pneumoniae; type: functional; procedure, shortened: as §3
Klebsiella oxytoca = experiment: Antibacterial activity against Klebsiella oxytoca; type: functional; procedure, shortened: as §2

`COc1c(N2CCNC(C)C2)c(F)cc2c(=O)c(C(=O)O)cn(C3CC3)c12` (stereo unspecified) [GATIFLOXACIN] gave an MIC50 (Moraxella catarrhalis [1]) of 0.06 µg/mL (≈ 0.16 µM), an MIC90 (Moraxella catarrhalis [1]) of 0.06 µg/mL (≈ 0.16 µM) and an MIC50 (Corynebacterium jeikeium) of 0.125 µg/mL (≈ 0.333 µM). The MIC90 (Corynebacterium jeikeium) was 0.5 µg/mL (≈ 1.33 µM), the MIC (Staphylococcus warneri) was 0.125 µg/mL (≈ 0.333 µM) and the MIC50 (Streptococcus pneumoniae [2]) was 0.25 µg/mL (≈ 0.666 µM). For the same molecule, the MIC90 (Streptococcus pneumoniae [2]) was 0.5 µg/mL (≈ 1.33 µM), the MIC50 (Clostridioides difficile) was 0.5 µg/mL (≈ 1.33 µM) and the MIC90 (Clostridioides difficile) was 0.5 µg/mL (≈ 1.33 µM). For the same molecule, the MIC50 (Morganella morganii) was 0.25 µg/mL (≈ 0.666 µM), the MIC90 (Morganella morganii) was 32 µg/mL (≈ 85.2 µM) and the MIC50 (Streptococcus viridans) was 0.5 µg/mL (≈ 1.33 µM). The MIC90 (Streptococcus viridans) was 0.5 µg/mL (≈ 1.33 µM), the MIC50 (Staphylococcus aureus) was 8 µg/mL (≈ 21.3 µM) and the MIC90 (Staphylococcus aureus) was 16 µg/mL (≈ 42.6 µM). For the same molecule, the MIC50 (Moraxella catarrhalis [3]) was 0.03 µg/mL (≈ 0.0799 µM), the MIC90 (Moraxella catarrhalis [3]) was 0.06 µg/mL (≈ 0.16 µM) and the MIC50 (Legionella pneumophila) was 0.008 µg/mL (≈ 0.0213 µM). For the same molecule, the MIC90 (Legionella pneumophila) was 0.008 µg/mL (≈ 0.0213 µM), the MIC50 [4] was 2 µg/mL (≈ 5.33 µM) and the MIC90 [4] was 32 µg/mL (≈ 85.2 µM). The MIC50 (Neisseria meningitidis) was 0.004 µg/mL (≈ 0.0107 µM), the MIC90 (Neisseria meningitidis) was 0.008 µg/mL (≈ 0.0213 µM) and the MIC50 (Bacteroides fragilis) was 1 µg/mL (≈ 2.66 µM). The MIC90 (Bacteroides fragilis) was 8 µg/mL (≈ 21.3 µM), the MIC50 (Bacteroides ovatus) was 4 µg/mL (≈ 10.7 µM) and the MIC90 (Bacteroides ovatus) was 16 µg/mL (≈ 42.6 µM). The MIC50 (Escherichia coli) was 0.03 µg/mL (≈ 0.0799 µM), the MIC90 (Escherichia coli) was 1 µg/mL (≈ 2.66 µM) and the MIC50 (Klebsiella pneumoniae) was 1 µg/mL (≈ 2.66 µM). For the same molecule, the MIC90 (Klebsiella pneumoniae) was 16 µg/mL (≈ 42.6 µM), the MIC50 (Hoylesella oralis) was 0.25 µg/mL (≈ 0.666 µM) and the MIC90 (Hoylesella oralis) was 0.5 µg/mL (≈ 1.33 µM). It also gave an MIC (Anaerococcus prevotii) of 0.06 µg/mL (≈ 0.16 µM), an MIC50 (Corynebacterium sp.) of 0.25 µg/mL (≈ 0.666 µM) and an MIC90 (Corynebacterium sp.) of 32 µg/mL (≈ 85.2 µM). It also gave an MIC (Finegoldia magna) of 0.06 µg/mL (≈ 0.16 µM), an MIC50 [5] of 4 µg/mL (≈ 10.7 µM) and an MIC90 [5] of 16 µg/mL (≈ 42.6 µM). For the same molecule, the MIC50 (Enterococcus faecium [6]) was 32 µg/mL (≈ 85.2 µM), the MIC90 (Enterococcus faecium [6]) was 64 µg/mL (≈ 170 µM) and the MIC50 (Haemophilus influenzae) was 0.015 µg/mL (≈ 0.04 µM). For the same molecule, the MIC90 (Haemophilus influenzae) was 0.015 µg/mL (≈ 0.04 µM), the MIC (Enterococcus faecium [7]) was 2 µg/mL (≈ 5.33 µM) and the MIC50 (Shigella dysenteriae) was 0.03 µg/mL (≈ 0.0799 µM). It also gave an MIC90 (Shigella dysenteriae) of 0.06 µg/mL (≈ 0.16 µM), an MIC50 (Streptococcus pyogenes) of 0.25 µg/mL (≈ 0.666 µM) and an MIC90 (Streptococcus pyogenes) of 0.5 µg/mL (≈ 1.33 µM). The MIC50 [8] was 0.25 µg/mL (≈ 0.666 µM), the MIC90 [8] was 0.25 µg/mL (≈ 0.666 µM) and the MIC50 (Acinetobacter sp.) was 0.03 µg/mL (≈ 0.0799 µM). The MIC90 (Acinetobacter sp.) was 16 µg/mL (≈ 42.6 µM), the MIC50 (Salmonella typhimurium) was 0.03 µg/mL (≈ 0.0799 µM) and the MIC90 (Salmonella typhimurium) was 0.06 µg/mL (≈ 0.16 µM). For the same molecule, the MIC (Proteus vulgaris) was 0.06 µg/mL (≈ 0.16 µM), the MIC [9] was 0.06 µg/mL (≈ 0.16 µM) and the MIC [10] was 0.06 µg/mL (≈ 0.16 µM). The MIC (Enterococcus faecalis) was 8 µg/mL (≈ 21.3 µM), the MIC50 (Burkholderia cepacia) was 4 µg/mL (≈ 10.7 µM) and the MIC90 (Burkholderia cepacia) was 16 µg/mL (≈ 42.6 µM). It also gave an MIC50 (Streptococcus salivarius) of 0.5 µg/mL (≈ 1.33 µM), an MIC90 (Streptococcus salivarius) of 0.5 µg/mL (≈ 1.33 µM) and an MIC50 (Shigella sonnei) of 0.03 µg/mL (≈ 0.0799 µM). The MIC90 (Shigella sonnei) was 0.06 µg/mL (≈ 0.16 µM), the MIC (Fusobacterium nucleatum) was 0.015 µg/mL (≈ 0.04 µM) and the MIC50 (Prevotella sp.) was 0.25 µg/mL (≈ 0.666 µM). The MIC90 (Prevotella sp.) was 0.5 µg/mL (≈ 1.33 µM), the MIC50 (Salmonella enteritidis) was 0.03 µg/mL (≈ 0.0799 µM) and the MIC90 (Salmonella enteritidis) was 0.06 µg/mL (≈ 0.16 µM). The MIC50 (Neisseria gonorrhoeae) was 0.004 µg/mL (≈ 0.0107 µM), the MIC90 (Neisseria gonorrhoeae) was 0.008 µg/mL (≈ 0.0213 µM) and the MIC50 (Streptococcus pneumoniae [11]) was 4 µg/mL (≈ 10.7 µM). For the same molecule, the MIC90 (Streptococcus pneumoniae [11]) was 4 µg/mL (≈ 10.7 µM), the MIC50 (Cutibacterium acnes) was 1 µg/mL (≈ 2.66 µM) and the MIC90 (Cutibacterium acnes) was 8 µg/mL (≈ 21.3 µM). It also gave an MIC50 (Pseudomonas aeruginosa) of 1 µg/mL (≈ 2.66 µM), an MIC90 (Pseudomonas aeruginosa) of 64 µg/mL (≈ 170 µM) and an MIC50 (Streptococcus pneumoniae [12]) of 0.25 µg/mL (≈ 0.666 µM). For the same molecule, the MIC90 (Streptococcus pneumoniae [12]) was 0.5 µg/mL (≈ 1.33 µM), the MIC50 (Klebsiella oxytoca) was 0.03 µg/mL (≈ 0.0799 µM) and the MIC90 (Klebsiella oxytoca) was 1 µg/mL (≈ 2.66 µM).
